ChEMBL document CHEMBL1667797, “Synthesis and anticoagulant activity of a new series of 1,4-dihydropyridine derivatives” (2011)

Tests used:
Assay type in all cases: functional
Plasma [1] = assay: Anticoagulant activity in human plasma assessed as activated partial […] time index at 60 ug/ml relative to control
Summary of the method: (§1)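 Citrated plasma from healthy human donors (blood into 2.5% sodium citrate, spun 5400 rpm, 4 °C, 20 min, stored -70 °C). Plasma 90 µl plus 10 µl compound in water, 1 min at 37 °C. APTT reagent added, 5 min at 37 °C, then CaCl2 added. Clotting time read on a coagulometer. Saline control, heparin reference. Index = sample APTT/control APTT. Mean of five trials.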

Plasma [2] = assay: Anticoagulant activity in human plasma assessed as activated partial […] time at 60 ug/ml; summary of the method: as §1
Plasma [3] = assay: Anticoagulant activity in human plasma assessed as prothrombin time index at 30 ug/ml relative to control
Summary of the method: (§2)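 Citrated human donor plasma (2.5% sodium citrate, spun 5400 rpm at 4 °C for 20 min, kept at -70 °C). 90 µl plasma with 10 µl aqueous compound, incubated 10 min at 37 °C. Pre-incubated PT reagent (200 µl) added, clotting time recorded. Normal saline as control. PT index = sample PT/control PT. Mean of five trials.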

Plasma [4] = assay: Anticoagulant activity in human plasma assessed as prothrombin time at 30 ug/ml; summary of the method: as §2
Plasma [5] = assay: Anticoagulant activity in human plasma assessed as prothrombin time index at 60 ug/ml relative to control; summary of the method: as §2
Plasma [6] = assay: Anticoagulant activity in human plasma assessed as activated partial […] time at 30 ug/ml; summary of the method: as §1
Plasma [7] = assay: Anticoagulant activity in human plasma assessed as prothrombin time at 60 ug/ml; summary of the method: as §2
Plasma [8] = assay: Anticoagulant activity in human plasma assessed as activated partial […] time index at 30 ug/ml relative to control; summary of the method: as §1

`CC1=C(C(=O)NNC(N)=S)C(c2ccco2)C(C(=O)NNC(N)=S)=C(C)N1` was tested, and the Ratio (Plasma [1]) was 27.47, the APTT (Plasma [2]) was greater than 1000 s and the Ratio (Plasma [3]) was 12.14. For the same compound, the PT (Plasma [4]) was 240.42 s, the Ratio (Plasma [5]) was 21.22 and the APTT (Plasma [6]) was 720.35 s. The PT (Plasma [7]) was 420.21 s and the Ratio (Plasma [8]) was 19.78.
`CC1=C(C(=O)NNC(N)=S)C(c2ccccc2)C(C(=O)NNC(N)=S)=C(C)N1` gave a Ratio (Plasma [1]) of 5.01, an APTT (Plasma [2]) of 182.4 s and a Ratio (Plasma [3]) of 0. For the same compound, the Ratio (Plasma [5]) was 2.31, the APTT (Plasma [6]) was 87.5 s and the PT (Plasma [7]) was 45.8 s. It also gave a Ratio (Plasma [8]) of 2.4.
Work on `CC1=C(C(=O)NNC(N)=S)C(c2ccc(Cl)cc2)C(C(=O)NNC(N)=S)=C(C)N1` yielded a Ratio (Plasma [1]) of 5.5, an APTT (Plasma [2]) of 200.4 s and a Ratio (Plasma [3]) of 0. For the same compound, the Ratio (Plasma [5]) was 1.24, the APTT (Plasma [6]) was 90.7 s and the PT (Plasma [7]) was 33.8 s. The Ratio (Plasma [8]) was 2.49.
`CC1=C(C(=O)NNC(N)=S)C(c2ccc(O)cc2)C(C(=O)NNC(N)=S)=C(C)N1` gave a Ratio (Plasma [1]) of 24.25, an APTT (Plasma [2]) of 882.7 s and a Ratio (Plasma [3]) of 2.3. It also gave a PT (Plasma [4]) of 45.6 s, a Ratio (Plasma [5]) of 3.5 and an APTT (Plasma [6]) of 400.8 s. It also gave a PT (Plasma [7]) of 70.8 s and a Ratio (Plasma [8]) of 11.
In the case of `CC1=C(C(=O)NNC(N)=S)C(c2ccc([N+](=O)[O-])cc2)C(C(=O)NNC(N)=S)=C(C)N1`, the Ratio (Plasma [1]) is reported as 19.82, the APTT (Plasma [2]) is reported as 721.8 s and the PT (Plasma [4]) is reported as 24.7 s. The Ratio (Plasma [5]) was 2.66, the APTT (Plasma [6]) was 321.2 s and the PT (Plasma [7]) was 52.8 s. For the same compound, the Ratio (Plasma [8]) was 8.82.
`COc1ccc(C2C(C(=O)NNC(N)=S)=C(C)NC(C)=C2C(=O)NNC(N)=S)cc1` was tested, and the Ratio (Plasma [1]) was 3.3, the APTT (Plasma [2]) was 120.2 s and the Ratio (Plasma [3]) was 2.03. The PT (Plasma [4]) was 45.7 s, the Ratio (Plasma [5]) was 4.71 and the APTT (Plasma [6]) was 64.7 s. For the same compound, the PT (Plasma [7]) was 93.4 s and the Ratio (Plasma [8]) was 1.85.
`CC1=C(C(=O)NNC(N)=S)C(c2ccc(N(C)C)cc2)C(C(=O)NNC(N)=S)=C(C)N1` gave a Ratio (Plasma [1]) of 13.18, an APTT (Plasma [2]) of 480 s and a Ratio (Plasma [3]) of 1.09. For the same compound, the PT (Plasma [4]) was 21.6 s, the Ratio (Plasma [5]) was 2.43 and the APTT (Plasma [6]) was 221.8 s. It also gave a PT (Plasma [7]) of 48.2 s and a Ratio (Plasma [8]) of 6.09.
